Our source for the Activity values is ChEMBL document CHEMBL2434829, “Synthesis of new andrographolide derivatives and evaluation of their antidyslipidemic, LDL-oxidation and antioxidant activity” (2013).

Structures are written as SMILES. Active and inactive are the calls of the source. No cut-off for these calls is given here.

The nature of assay [1]: Antioxidant activity assessed as reduction of microsomal lipid per-oxidation level by measuring formation of malondialdehyde at 200 ug/ml after 90 mins by spectrophotometric analysis relative to control. Also on record: scale not given: the % may be the effect or the level left. The assay is classed as functional.
A short description of assay [2]: Antioxidant activity assessed as decrease in hydroxyl radicals level by measuring formation of malondialdehyde at 200 ug/ml after 90 mins by spectrophotometric analysis relative to control. The assay is classed as functional. More on the design: scale not given: the % may be the effect or the level left. The method in brief:
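Hydroxyl radicals generated without enzyme from deoxyribose 2.8 mM, FeSO4·7H2O 2 mM, sodium ascorbate 2.0 mM and H2O2 2.8 mM in 50 mM KH2PO4 pH 7.4. Compound at 200 µg/mL. Incubated 37 °C for 90 min. Mannitol as standard.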

The nature of assay [3]: Antioxidant activity assessed as decrease in superoxide anions level by measuring formation of formazone at 200 ug/ml after 30 mins by spectrophotometric analysis relative to control. More on the design: scale not given: the % may be the effect or the level left. The assay is classed as functional. The method in brief: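 Superoxide made enzymatically with xanthine ([…]), xanthine oxidase (0.04 U) and nitroblue tetrazolium (320 µM) in 100 mM phosphate buffer pH 8.2. Compound at 200 µg/mL, sonicated in buffer. Incubated 37 °C for 30 min, stopped with glacial acetic acid, formazan read spectrophotometrically. Allopurinol as standard.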

The test system of assay [4] is Rattus norvegicus. Kind of assay: Antidyslipidemic activity in Charles foster rat assessed as increase in triton WR-1339-reduced post heparin lipolytic activity level in plasma at 100 mg/kg, po after 18 hrs by spectrophotometric analysis relative to triton-treated rat. The assay is classed as functional. More on the design: scale not given: the % may be the effect or the level left. The method in brief: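 Triton WR-1339 hyperlipidemia in male Charles Foster rats: 400 mg/kg i.p. plus oral dose in gum acacia vehicle, fasted, 6 rats/group. Plasma taken 18 h later from retro-orbital blood. Post-heparin lipolytic activity measured spectrophotometrically as nmol free fatty acids formed/h/ml plasma. Percent change against triton-only rats; mean ± SD.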

For assay [5], the system named is Rattus norvegicus. Kind of assay: Antidyslipidemic activity in Charles foster rat assessed as decrease in triton WR-1339-induced triglyceride level in plasma at 100 mg/kg, po after 18 hrs relative to triton-treated rat. The class given is functional. Also on record: scale not given: the % may be the effect or the level left. The method in brief: (§1)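 Male adult Charles Foster rats (200–225 g), six per group. Triton WR-1339 400 mg/kg i.p., with test agent given orally at the same time as a gum acacia suspension in water; food withdrawn. Controls received vehicle. At 18 h, retro-orbital EDTA blood taken and centrifuged 2500 × g for 10 min at 4 °C. Plasma diluted 1:3 in saline; TC, PL and TG read enzymatically on an autoanalyzer. Percent change against triton group.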

In assay [6] the test system is Rattus norvegicus. Nature of the assay: Antidyslipidemic activity in Charles foster rat assessed as decrease in triton WR-1339-induced phospholipid level in plasma at 100 mg/kg, po after 18 hrs relative to triton-treated rat. The assay is classed as functional. More on the design: scale not given: the % may be the effect or the level left. An outline of the steps: as §1

In assay [7] the test system is Rattus norvegicus. Kind of assay: Antidyslipidemic activity in Charles foster rat assessed as decrease in triton WR-1339-induced total cholesterol level in plasma at 100 mg/kg, po after 18 hrs relative to triton-treated rat. The class given is functional. More on the design: scale not given: the % may be the effect or the level left. An outline of the steps:
as §1

In assay [8] the test system is Rattus norvegicus. Kind of assay: Antidyslipidemic activity in Charles foster rat assessed as increase in triton WR-1339-reduced lipoprotein lipase level in liver at 100 mg/kg, po relative to triton-treated rat. The class given is functional, organism-based. More on the design: dose 100 mg/kg. The method in brief: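 Rats given triton WR-1339 (400 mg/kg i.p.) with oral test agent in gum acacia, 6 per group. Liver homogenized 10% w/v in cold 100 mM phosphate buffer pH 7.2 and assayed for total lipoprotein lipase lipolytic activity. Mean ± SD.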

For `C=C1CC[C@@H]2[C@]3(C)COC(C)(C)O[C@@H]3CC[C@@]2(C)[C@@H]1C/C=C1/C(=O)OC[C@H]1OC(C)=O`, the Activity in assay [1] amounted to 26%; in assay [2] it was 25%; in assay [3], 23%; in the assay with Rattus norvegicus [4] it was 5%; with Rattus norvegicus [5], 13%; in the assay with Rattus norvegicus [6], 14%. For the same compound, in the assay with Rattus norvegicus [7], the Activity is listed as 16%.
On to `Oc1ncnc2[nH]ncc12`, for which the Activity in assay [3] came out at 54%.
`C=C1CC[C@@H]2[C@](C)(CO)[C@H](O)CC[C@@]2(C)[C@@H]1C/C=C1/C(=O)OC[C@H]1OC(C)=O`: the Activity in assay [1] was 19%; in assay [2], 17%; in assay [3], 19%; with Rattus norvegicus [4], 7%; in the assay on Rattus norvegicus [5] it was 15%; in the assay with Rattus norvegicus [6] it was 13%. Besides, the Activity in the assay on Rattus norvegicus [7] is listed as 13%.
For the compound `C=C1CC[C@@H]2[C@](C)(COS(=O)(=O)c3ccc(C)cc3)[C@H](O)CC[C@@]2(C)[C@@H]1C/C=C1/C(=O)OC[C@H]1OC(C)=O`, the Activity in assay [1] is 29%; in assay [2], 30%; in assay [3], 27%; in the assay with Rattus norvegicus [4], 13%; in the assay on Rattus norvegicus [5], 22%; in the assay with Rattus norvegicus [6] it was 22%. The Activity in the assay on Rattus norvegicus [7] turned out to be 20%.
`Cc1c(C)c2c(c(C)c1O)CC[C@@](C)(CCC[C@H](C)CCC[C@H](C)CCCC(C)C)O2`: the Activity in assay [1] was found to be 55%.
With `C=C1CC[C@@H]2[C@](C)(COS(=O)(=O)c3c(C)cc(C)cc3C)[C@H](O)CC[C@@]2(C)[C@@H]1C/C=C1/C(=O)OC[C@H]1O`, the Activity amounted to 26% in assay [1]; 25% in assay [2]; 23% in assay [3]; 12% with Rattus norvegicus [4]; 20% with Rattus norvegicus [5]; 20% in the assay with Rattus norvegicus [6]. In addition, in the assay on Rattus norvegicus [7], the Activity was 22%.
Consider `C=C1CC[C@@H]2[C@](C)(CO)[C@H](O)CC[C@@]2(C)[C@@H]1CCC1=CCOC1=O` [DEOXYANDROGRAPHOLIDE], for which the Activity in assay [1] was determined as 13%; in assay [2], 16%; in assay [3], 11%; with Rattus norvegicus [4], 6%; with Rattus norvegicus [5], 12%; in the assay with Rattus norvegicus [6], 14%. In addition, the Activity in the assay on Rattus norvegicus [7] is recorded as 17%.
As for `OC[C@@H](O)[C@@H](O)[C@H](O)[C@H](O)CO`, in assay [2], the Activity stood at 50%.
Turning to `CC1CC[C@@H]2[C@](C)(CO)[C@H](O)CC[C@@]2(C)[C@@H]1C/C=C1/C(=O)OC[C@H]1O` (stereo partly specified), the Activity in assay [1] came to 17%; in assay [2] it was 15%; in assay [3] it was 19%; in the assay on Rattus norvegicus [4], 5%; in the assay on Rattus norvegicus [5], 15%; in the assay on Rattus norvegicus [6], 17%. Besides, the Activity in the assay on Rattus norvegicus [7] is reported as 14%.
Consider `C=C1CC[C@H]2[C@@](C)(CCC(=O)[C@@]2(C)C=O)[C@@H]1C/C=C1/C(=O)OC[C@H]1O`, for which the Activity in assay [1] amounted to 14%; in assay [2], 12%; in assay [3], 16%; in the assay on Rattus norvegicus [4], 4%; in the assay with Rattus norvegicus [5] it was 10%; in the assay on Rattus norvegicus [6], 10%. In the assay on Rattus norvegicus [7], the Activity was found to be 13%.
For the compound `C[C@]1(CO)[C@H]2CC[C@@]3(CO3)[C@@H](C/C=C3/C(=O)OC[C@H]3O)[C@]2(C)CC[C@H]1O`, the Activity in assay [1] worked out at 14%; in assay [2] it was 15%; in assay [3], 17%; with Rattus norvegicus [4] it was 6%; in the assay with Rattus norvegicus [5] it was 14%; with Rattus norvegicus [6] it was 17%. For the same compound, the Activity in the assay on Rattus norvegicus [7] came to 15%.
With `C=C1CC[C@@H]2[C@](C)(COC(C)=O)[C@H](OC(C)=O)CC[C@@]2(C)[C@@H]1C/C=C1/C(=O)OC[C@H]1OC(C)=O`, the Activity is 11% in assay [1]; 16% in assay [2]; 12% in assay [3]; 11% in the assay on Rattus norvegicus [4]; 18% in the assay on Rattus norvegicus [5]; 16% in the assay on Rattus norvegicus [6]. Besides, the Activity with Rattus norvegicus [7] was 19%.
`C=C1CC[C@@H]2[C@](C)(CO)[C@H](O)CC[C@@]2(C)[C@@H]1C/C=C1\C=COC1=O`: the Activity in assay [1] is 13%; in assay [2] it was 18%; in assay [3], 16%; in the assay with Rattus norvegicus [4], 10%; in the assay with Rattus norvegicus [5] it was 18%; in the assay on Rattus norvegicus [6], 17%. For the same compound, the Activity with Rattus norvegicus [7] turned out to be 19%.
`CC1CC[C@@H]2[C@](C)(CO)[C@H](O)CC[C@@]2(C)[C@@H]1CCC1C(=O)OC[C@H]1O` (stereo partly specified): the Activity in assay [1] came out at 14%; in assay [2] it was 17%; in assay [3], 13%; in the assay with Rattus norvegicus [4] it was 4%; with Rattus norvegicus [5], 15%; in the assay with Rattus norvegicus [6], 13%. Besides, the Activity with Rattus norvegicus [7] worked out at 11%.
As to `CC(C)OC(=O)C(C)(C)Oc1ccc(C(=O)c2ccc(Cl)cc2)cc1` [FENOFIBRATE], in the assay on Rattus norvegicus [8], the result was Active. Moreover, the Activity with Rattus norvegicus [4] turned out to be 17%; in the assay with Rattus norvegicus [5], 33%; in the assay on Rattus norvegicus [6] it was 33%; in the assay with Rattus norvegicus [7], 32%.
As for `Cc1ccc(C)c(OCCCC(C)(C)C(=O)O)c1` [GEMFIBROZIL], the outcome in the assay on Rattus norvegicus [8] was Active. For the same compound, the Activity in the assay with Rattus norvegicus [4] turned out to be 16%; with Rattus norvegicus [5] it was 28%; in the assay on Rattus norvegicus [6], 30%; in the assay on Rattus norvegicus [7], 30%.
Turning to `C=C1CC[C@@H]2[C@](C)(CO)[C@H](O)CC[C@@]2(C)[C@@H]1CCC1C(=O)OC[C@H]1O` (stereo partly specified), the Activity was found to be 10% in assay [1]; 11% in assay [2]; 14% in assay [3]; 5% with Rattus norvegicus [4]; 11% in the assay on Rattus norvegicus [5]; 10% with Rattus norvegicus [6]. In the assay on Rattus norvegicus [7], the Activity is 12%.
Take `C=C1CC[C@@H]2[C@](C)(COS(=O)(=O)c3c(C)cc(C)cc3C)[C@H](O)CC[C@@]2(C)[C@@H]1C/C=C1/C(=O)OC[C@H]1OC(C)=O`: the Activity came out at 26% in assay [1]; 28% in assay [2]; 31% in assay [3]; 6% in the assay with Rattus norvegicus [4]; 11% in the assay on Rattus norvegicus [5]; 14% in the assay with Rattus norvegicus [6]. The Activity in the assay with Rattus norvegicus [7] was 12%.
With `C=C1CC[C@@H]2[C@]3(C)COC(C)(C)O[C@@H]3CC[C@@]2(C)[C@@H]1C/C=C1/C(=O)OC[C@H]1O`, the Activity in assay [1] amounted to 17%; in assay [2], 11%; in assay [3] it was 15%; in the assay on Rattus norvegicus [4], 6%; in the assay on Rattus norvegicus [5] it was 15%; in the assay on Rattus norvegicus [6] it was 12%. In the assay on Rattus norvegicus [7], the Activity worked out at 16%.
